In brackets after ≈: the same amount, converted by molar mass.
Columns and labels:
Assay type in all cases: functional
HeLa [1] = experiment: tested for minimum inhibitory concentration required to cause a microscopically detectable alteration of normal cell morphology by 50% on HeLa cell line; details: Homo sapiens
Outline: (§1)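 HeLa (human epithelial), MDCK (Madin-Darby canine kidney) or Vero (African green monkey kidney) cells were scored by microscopy. The value is the minimum concentration that causes a detectable alteration of normal cell morphology. Values are averages of at least two separate experiments.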

Vero [2] = experiment: tested for minimum inhibitory concentration required to reduce virus-induced cytopathicity by 50% on vero cell line infected with sindbis virus; details: Chlorocebus sabaeus
Outline: (§2)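 HeLa (human epithelial), MDCK (Madin-Darby canine kidney) or Vero (African green monkey kidney) cells were infected with the stated virus. The value is the concentration that reduces virus-induced cytopathicity by 50%. Values are averages of at least two separate experiments.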

HEF [3] = experiment: tested for minimum inhibitory concentration required to reduce virus-induced cytopathicity by 50% on HEF cell line infected with HSV-2 virus; details: Homo sapiens
Outline: (§3)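 Human embryonic skin-muscle fibroblasts (HEF) were infected with the stated virus. The value is the concentration that reduces virus-induced cytopathicity by 50%. Values are averages of at least two separate experiments.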

HeLa [4] = experiment: tested for minimum inhibitory concentration required to reduce virus-induced cytopathicity by 50% on HeLa cell line infected with polio 1 virus; details: Homo sapiens; outline: as §2
MDCK [5] = experiment: tested for minimum inhibitory concentration required to cause a microscopically detectable alteration of normal cell morphology by 50% on MDCK cell line; details: Canis lupus familiaris; outline: as §1
HEF [6] = experiment: Tested for minimum inhibitory concentration required to reduce virus-induced cytopathicity by 50% on HEF cell line infected with thymidine kinase-deficient herpes simplex virus type 1 (TK-HSV-1); details: Homo sapiens; outline: as §3
HEF [7] = experiment: tested for minimum inhibitory concentration required to reduce virus-induced cytopathicity by 50% on HEF cell line infected with vaccinia virus; details: Homo sapiens; outline: as §3
HEF [8] = experiment: Tested for minimum inhibitory concentration required to reduce virus-induced cytopathicity by 50% on HEF cell line infected with HSV-1 virus; details: Homo sapiens; outline: as §3
Vero [9] = experiment: tested for minimum inhibitory concentration required to reduce virus-induced cytopathicity by 50% on vero cell line infected with semliki forest virus; details: Chlorocebus sabaeus; outline: as §2
CCRF-CEM [10] = experiment: tested for minimum inhibitory concentration required to reduce virus-induced cell viability by 50% on CEM cell line; details: Homo sapiens
Vero [11] = experiment: tested for minimum inhibitory concentration required to cause a microscopically detectable alteration of normal cell morphology by 50% on vero cell line; details: Chlorocebus sabaeus; outline: as §1
HEF [12] = experiment: tested for minimum inhibitory concentration required to cause a microscopically detectable alteration of normal cell morphology by 50% on HEF cell line; details: Homo sapiens
Outline: (§4)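 Human embryonic skin-muscle fibroblasts (HEF) were used. The value is the minimum concentration that causes a microscopically detectable alteration of normal cell morphology. Values are averages of at least two separate experiments.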

HEF [13] = experiment: tested for minimum inhibitory concentration required to reduce virus-induced cytopathicity by 50% on HEF cell line infected with vesicular stomatitis virus; details: Homo sapiens; outline: as §3
CCRF-CEM [14] = experiment: tested for minimum inhibitory concentration required to reduce virus-induced cytopathicity by 50% on CEM cell line infected with HIV-2 virus; details: Homo sapiens
HeLa [15] = experiment: Tested for minimum inhibitory concentration required to reduce virus-induced cytopathicity by 50% on HeLa cell line infected with RSV virus; details: Homo sapiens; outline: as §2
MDCK [16] = experiment: Tested for minimum inhibitory concentration required to reduce virus-induced cytopathicity by 50% on MDCK cell line infected with influenza A virus; details: Canis lupus familiaris; outline: as §2
HEF [17] = experiment: tested for minimum inhibitory concentration required to reduce […] by 50% on HEF cell line; details: Homo sapiens
Outline: (§5)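 Human embryonic lung fibroblasts (HEF) were used for cell proliferation. The value is the concentration that reduces cell proliferation by 50%. Values are averages of at least two separate experiments.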

CCRF-CEM [18] = experiment: tested for minimum inhibitory concentration required to reduce virus-induced cytopathicity by 50% was evaluated on CEM cell line infected with HIV-1 virus; details: Homo sapiens
Vero [19] = experiment: Tested for minimum inhibitory concentration required to reduce virus-induced cytopathicity by 50% on vero cell line infected with parainfluenza 3 virus; details: Chlorocebus sabaeus; outline: as §2
Vero [20] = experiment: tested for minimum inhibitory concentration required to reduce virus-induced cytopathicity by 50% on vero cell line infected with Reo 1 virus; details: Chlorocebus sabaeus; outline: as §2
MDCK [21] = experiment: Tested for minimum inhibitory concentration required to reduce virus-induced cytopathicity by 50% on MDCK cell line infected with influenza B virus; details: Canis lupus familiaris; outline: as §2
Vero [22] = experiment: tested for minimum inhibitory concentration required to reduce virus-induced cytopathicity by 50% on vero cell line infected with coxsackie B4 virus; details: Chlorocebus sabaeus; outline: as §2
HEF [23] = experiment: Tested for minimum inhibitory concentration required to reduce virus-induced cytopathicity by 50% on HEF cell line infected with vesicular stomatitis virus; details: Homo sapiens; outline: as §3
HeLa [24] = experiment: Tested for minimum inhibitory concentration required to reduce virus-induced cytopathicity by 50% on HeLa cell line infected with polio 1 virus; details: Homo sapiens; outline: as §2
Vero [25] = experiment: Tested for minimum inhibitory concentration required to cause a microscopically detectable alteration of normal cell morphology by 50% on vero cell line; details: Chlorocebus sabaeus; outline: as §1
CCRF-CEM [26] = experiment: Tested for minimum inhibitory concentration required to reduce virus-induced cytopathicity by 50% on CEM cell line infected with HIV-2 virus; details: Homo sapiens
Vero [27] = experiment: Tested for minimum inhibitory concentration required to reduce virus-induced cytopathicity by 50% on vero cell line infected with semliki forest virus; details: Chlorocebus sabaeus; outline: as §2
MDCK [28] = experiment: Tested for minimum inhibitory concentration required to cause a microscopically detectable alteration of normal cell morphology by 50% on MDCK cell line; details: Canis lupus familiaris; outline: as §1
Vero [29] = experiment: Tested for minimum inhibitory concentration required to reduce virus-induced cytopathicity by 50% on vero cell line infected with sindbis virus; details: Chlorocebus sabaeus; outline: as §2
HEF [30] = experiment: Tested for minimum inhibitory concentration required to cause a microscopically detectable alteration of normal cell morphology by 50% on HEF cell line; details: Homo sapiens; outline: as §4
Vero [31] = experiment: Tested for minimum inhibitory concentration required to reduce virus-induced cytopathicity by 50% on vero cell line infected with Reo 1 virus; details: Chlorocebus sabaeus; outline: as §2
CCRF-CEM [32] = experiment: Tested for minimum inhibitory concentration required to reduce virus-induced cell viability by 50% on CEM cell line.; details: Homo sapiens
HeLa [33] = experiment: Tested for minimum inhibitory concentration required to cause a microscopically detectable alteration of normal cell morphology by 50% on HeLa cell line; details: Homo sapiens; outline: as §1
HEF [34] = experiment: Tested for minimum inhibitory concentration required to reduce […] by 50% on HEF cell line; details: Homo sapiens; outline: as §5
HEF [35] = experiment: Tested for minimum inhibitory concentration required to reduce virus-induced cytopathicity by 50% on HEF cell line infected with vaccinia virus; details: Homo sapiens; outline: as §3
CCRF-CEM [36] = experiment: Tested for minimum inhibitory concentration required to reduce virus-induced cytopathicity by 50% was evaluated on CEM cell line infected with HIV-1 virus; details: Homo sapiens
Vero [37] = experiment: Tested for minimum inhibitory concentration required to reduce virus-induced cytopathicity by 50% on vero cell line infected with coxsackie B4 virus; details: Chlorocebus sabaeus; outline: as §2
HEF [38] = experiment: Tested for minimum inhibitory concentration required to reduce virus-induced cytopathicity by 50% on HEF cell line infected with HSV-2 virus; details: Homo sapiens; outline: as §3

C1CN(CC2CC2)C2(C1)C1CC3CC(C1)CC2C3 (centres undefined)
MIC50 (HeLa [1]): > 400 mg/L | MIC50 (Vero [2]): > 400 mg/L | MIC50 (HEF [3]): > 400 mg/L | MIC50 (HeLa [4]): > 400 mg/L | MIC50 (MDCK [5]): 100 mg/L (≈ 407 µM) | MIC50 (HEF [6]): ≥ 400 mg/L | MIC50 (HEF [7]): 100 mg/L (≈ 407 µM) | MIC50 (HEF [8]): 300 mg/L (≈ 1220 µM) | MIC50 (Vero [9]): > 400 mg/L | MIC50 (CCRF-CEM [10]): > 200 mg/L | MIC50 (Vero [11]): > 400 mg/L | MIC50 (HEF [12]): > 400 mg/L | MIC50 (HEF [13]): 150 mg/L (≈ 611 µM) | MIC50 (CCRF-CEM [14]): > 200 mg/L | MIC50 (HeLa [15]): ≥ 150 mg/L | MIC50 (MDCK [16]): ≥ 40 mg/L | MIC50 (HEF [17]): > 200 mg/L | MIC50 (CCRF-CEM [18]): > 200 mg/L | MIC50 (Vero [19]): > 400 mg/L | MIC50 (Vero [20]): > 400 mg/L | MIC50 (MDCK [21]): > 100 mg/L | MIC50 (Vero [22]): > 400 mg/L

O=C(Nc1ccc(Cl)cc1)N1CCCC12C1CC3CC(C1)CC2C3 (centres undefined)
MIC50 (HEF [23]): > 20 mg/L | MIC50 (HeLa [24]): > 70 mg/L | MIC50 (Vero [25]): 100 mg/L (≈ 290 µM) | MIC50 (CCRF-CEM [26]): > 1.6 mg/L | MIC50 (Vero [27]): > 70 mg/L | MIC50 (MDCK [28]): 20 mg/L (≈ 58 µM) | MIC50 (Vero [29]): > 70 mg/L | MIC50 (HEF [30]): 40 mg/L (≈ 116 µM) | MIC50 (HEF [6]): > 20 mg/L | MIC50 (Vero [31]): > 70 mg/L | MIC50 (CCRF-CEM [32]): 3.4 mg/L (≈ 9.86 µM) | MIC50 (HEF [8]): > 20 mg/L | MIC50 (HeLa [33]): 100 mg/L (≈ 290 µM) | MIC50 (HEF [34]): 150 mg/L (≈ 435 µM) | MIC50 (HeLa [15]): > 20 mg/L | MIC50 (MDCK [16]): 2.4 mg/L (≈ 6.96 µM) | MIC50 (Vero [19]): > 70 mg/L | MIC50 (MDCK [21]): > 20 mg/L | MIC50 (HEF [35]): > 20 mg/L | MIC50 (CCRF-CEM [36]): > 1.6 mg/L | MIC50 (Vero [37]): > 70 mg/L | MIC50 (HEF [38]): > 20 mg/L

Source: ChEMBL document CHEMBL1127450, “Synthesis and antiviral activity evaluation of some aminoadamantane derivatives” (1994)
